{"source": "ChEMBL document CHEMBL4715714", "about": "“Design, synthesis and biological evaluation of thiosemicarbazones, hydrazinobenzothiazoles and arylhydrazones as anticancer agents with a potential to overcome multidrug resistance” (Eur J Med Chem, 2016)", "key": {"MES-SA [1]": {"system": "MES-SA", "test": "Cytotoxicity against human MES-SA cells assessed as inhibition of cell proliferation incubated for 72 hrs by MTT assay", "type": "functional, cell-based", "summary_of_the_method": "(§1)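 Cells were seeded (10000/well for A2780, 5000/well for MES-SA/Dx5 and KB-3-1/V1) and left to attach 12 h, then exposed to compound for 72 h. Medium was removed, and MTT (0.83 mg/mL) was added for 1 h at 37 °C. Cells were lysed in DMSO and absorbance read at 540 nm. Signal was corrected for unstained lysate background, normalized to untreated cells, and IC50 taken from a sigmoidal dose-response fit.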"}, "MES-SA/Dx5 [2]": {"system": "MES-SA/Dx5", "test": "Cytotoxicity against human MES-SA/DX5 cells assessed as inhibition of cell proliferation incubated for 72 hrs by MTT assay", "type": "functional, cell-based", "conditions": "for IC50: MES-SA/Dx5, 72 h", "summary_of_the_method": "as §1"}, "MES-SA [3]": {"system": "MES-SA", "test": "Cytotoxicity against human MES-SA cells transfected with mCherry fluorescent protein assessed as inhibition of cell proliferation incubated for 72 hrs by fluorescent assay", "type": "functional, cell-based", "conditions": "Homo sapiens, MES-SA, 72 h; read-out: IC50", "summary_of_the_method": "(§2)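 MES-SA and MES-SA/Dx5 cells were made to stably express mCherry by lentiviral transduction. Cells were seeded at 5000 (96-well) or 2500 (384-well) per well, allowed to attach 24 h, then treated with compound dilutions for 72 h. Viability was read as fluorescence, excitation 585 nm, emission 610 nm.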"}, "MES-SA/Dx5 [4]": {"system": "MES-SA/Dx5", "test": "Cytotoxicity against human MES-SA/DX5 cells transfected with mCherry fluorescent protein assessed as inhibition of cell proliferation incubated for 72 hrs by fluorescent assay", "type": "functional, cell-based", "conditions": "Homo sapiens, MES-SA/Dx5, 72 h; read-out: IC50", "summary_of_the_method": "as §2"}, "KB 3-1 [5]": {"system": "KB 3-1", "test": "Cytotoxicity against human KB-3-1 cells assessed as inhibition of cell proliferation incubated for 72 hrs by MTT assay", "type": "functional, cell-based", "conditions": "for IC50: KB 3-1, 72 h", "summary_of_the_method": "as §1"}, "KB-V1 [6]": {"system": "KB-V1", "test": "Cytotoxicity against human KB-V1 cells assessed as inhibition of cell proliferation incubated for 72 hrs by MTT assay", "type": "functional, cell-based", "conditions": "for IC50: KB-V1, 72 h", "summary_of_the_method": "as §1"}, "A2780": {"system": "A2780", "test": "Cytotoxicity against human A2780 cells assessed as inhibition of cell proliferation incubated for 72 hrs by MTT assay", "type": "functional, cell-based", "conditions": "A2780, 72 h", "summary_of_the_method": "as §1"}, "[7]": {"test": "Cytotoxicity against human A2780adr cells assessed as inhibition of cell proliferation incubated for 72 hrs by MTT assay", "type": "functional, cell-based", "conditions": "A2780 ADR", "summary_of_the_method": "as §1"}, "MES-SA/Dx5 [8]": {"system": "MES-SA/Dx5", "test": "Cytotoxicity against human MES-SA/DX5 cells incubated for 72 hrs in presence of efflux pump inhibitor, Tariquidar by MTT assay", "type": "functional, cell-based", "summary_of_the_method": "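Run as the 72 h MTT viability readout (12 h attachment, MTT 0.83 mg/mL for 1 h, DMSO lysis, A540), with the P-gp inhibitor Tariquidar at 1 µM co-present. IC50 came from sigmoidal fits of 2 to 4 independent experiments.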"}, "MES-SA/Dx5 [9]": {"system": "MES-SA/Dx5", "test": "Reduction in P-gp expression in human MES-SA/DX5 cells at IC20 concentration incubated for 5 days by calcein-AM staining based flow cytometric analysis", "type": "functional, cell-based", "conditions": "time 5.0 day", "summary_of_the_method": "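MES-SA/Dx5 cells were grown 5 days with compound at IC20 values calculated from viability assays, then recovered in drug-free medium refreshed every fifth day. At 80% confluency, cells were stained with Calcein AM with or without verapamil, with TO-PRO-3 excluding dead cells, and analysed by flow cytometry for the P-gp-negative fraction.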"}, "MES-SA/Dx5 [10]": {"system": "MES-SA/Dx5", "test": "Reduction in P-gp expression in human MES-SA/DX5 cells measured after 5 rounds of treatment by DAPI staining based immunocytochemistry analysis", "type": "functional, cell-based", "summary_of_the_method": "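Treated cells were plated in chamber slides, fixed after 1 day in 4% paraformaldehyde for 15 min, and blocked 1 h (BSA, fish gelatin, goat serum, Triton X-100). They were stained with anti-P-gp MRK16 (1:500, 1 h), then PE goat anti-mouse IgG (1:250, 1 h), with DAPI 1 µM for 10 min. Imaging used fluorescence and confocal microscopy.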"}, "[11]": {"test": "Selectivity ratio of IC50 for human MES-SA cells to IC50 for human MES-SA/DX5 cells incubated for 72 hrs by MTT assay", "type": "functional", "summary_of_the_method": "(§3)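 The selectivity ratio is the IC50 in P-gp-negative parental cells divided by the IC50 in the P-gp-positive resistant partner.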"}, "[12]": {"test": "Selectivity ratio of IC50 for human MES-SA cells transfected with mCherry to IC50 for human MES-SA/DX5 cells transfected with mCherry incubated for 72 hrs by fluorescent assay", "type": "functional"}, "[13]": {"test": "Selectivity ratio of IC50 for human KB-3-1 cells to IC50 for human KB-V1 cells incubated for 72 hrs by MTT assay", "type": "functional", "summary_of_the_method": "as §3"}, "[14]": {"test": "Selectivity ratio of IC50 for human A2780 cells to IC50 for human A2780adr cells incubated for 72 hrs by MTT assay", "type": "functional", "summary_of_the_method": "as §3"}, "MES-SA/Dx5 [15]": {"system": "MES-SA/Dx5", "test": "Cytotoxicity against human MES-SA/DX5 cells transfected with mCherry fluorescent protein incubated for 72 hrs in presence of efflux pump inhibitor, Tariquidar by fluorescence assay", "type": "functional, cell-based", "summary_of_the_method": "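The mCherry-expressing cells (lentiviral) were seeded at 5000 or 2500 per well, attached for 24 h, and exposed 72 h to compounds with Tariquidar coadministered. Live-cell signal was fluorescence at 585 nm excitation and 610 nm emission.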"}, "KB-V1 [16]": {"system": "KB-V1", "test": "Cytotoxicity against human KB-V1 cells assessed as inhibition of cell proliferation incubated for 72 hrs in presence of efflux pump inhibitor, Tariquidar by MTT assay", "type": "functional, cell-based"}, "A2780 ADR": {"system": "A2780 ADR", "test": "Cytotoxicity against human A2780adr cells assessed as inhibition of cell proliferation incubated for 72 hrs in presence of efflux pump inhibitor, Tariquidar by MTT assay", "type": "functional, cell-based"}, "MES-SA [17]": {"system": "MES-SA", "test": "Cytotoxicity against human MES-SA cells assessed as inhibition of cell proliferation at <50 uM incubated for 72 hrs by MTT assay", "type": "functional, cell-based", "conditions": "dose microM <50, time 72.0 hrs", "summary_of_the_method": "as §1"}, "MES-SA/Dx5 [18]": {"system": "MES-SA/Dx5", "test": "Cytotoxicity against human MES-SA/DX5 cells assessed as inhibition of cell proliferation at <50 uM incubated for 72 hrs by MTT assay", "type": "functional, cell-based", "conditions": "dose microM <50, time 72.0 hrs", "summary_of_the_method": "as §1"}, "MES-SA [19]": {"system": "MES-SA", "test": "Cytotoxicity against human MES-SA cells assessed as inhibition of cell proliferation at >=50 uM incubated for 72 hrs by MTT assay", "type": "functional, cell-based", "conditions": "dose microM >=50, time 72.0 hrs", "summary_of_the_method": "as §1"}, "MES-SA/Dx5 [20]": {"system": "MES-SA/Dx5", "test": "Cytotoxicity against human MES-SA/DX5 cells assessed as inhibition of cell proliferation at >=50 uM incubated for 72 hrs by MTT assay", "type": "functional, cell-based", "conditions": "dose microM >=50, time 72.0 hrs", "summary_of_the_method": "as §1"}, "KB 3-1 [21]": {"system": "KB 3-1", "test": "Cytotoxicity against human KB-3-1 cells assessed as inhibition of cell proliferation at >=50 uM incubated for 72 hrs by MTT assay", "type": "functional, cell-based", "conditions": "dose microM >=50, time 72.0 hrs", "summary_of_the_method": "as §1"}, "KB-V1 [22]": {"system": "KB-V1", "test": "Cytotoxicity against human KB-V1 cells assessed as inhibition of cell proliferation at >=50 uM incubated for 72 hrs by MTT assay", "type": "functional, cell-based", "conditions": "dose microM >=50, time 72.0 hrs", "summary_of_the_method": "as §1"}}, "note": "The source made the active and inactive calls. The rule behind the calls is not given here."}
{"smiles": "O=C1Nc2ccccc2/C1=N/NC(=S)Nc1ccc([N+](=O)[O-])cc1", "values": [{"measurement": "IC50", "setting": "MES-SA [1]; read-out: IC50", "value": 9.17, "unit": "µM"}, {"measurement": "IC50", "setting": "MES-SA [1]; read-out: pIC50 (converted)", "value": 8.51, "unit": "µM"}, {"measurement": "IC50", "setting": "MES-SA/Dx5 [2]; read-out: IC50", "value": 4.74, "unit": "µM"}, {"measurement": "IC50", "setting": "MES-SA/Dx5 [2]; read-out: pIC50 (converted)", "value": 4.68, "unit": "µM"}, {"measurement": "IC50", "setting": "MES-SA [3]", "value": 15.8, "unit": "µM"}, {"measurement": "IC50", "setting": "MES-SA/Dx5 [4]", "value": 7.55, "unit": "µM"}, {"measurement": "IC50", "setting": "KB 3-1 [5]; read-out: IC50", "value": 8.2, "unit": "µM"}, {"measurement": "IC50", "setting": "KB 3-1 [5]; read-out: pIC50 (converted)", "value": 7.76, "unit": "µM"}, {"measurement": "IC50", "setting": "KB-V1 [6]; read-out: IC50", "value": 4.58, "unit": "µM"}, {"measurement": "IC50", "setting": "KB-V1 [6]; read-out: pIC50 (converted)", "value": 4.47, "unit": "µM"}, {"measurement": "IC50", "setting": "A2780; read-out: IC50", "value": 25.7, "unit": "µM"}, {"measurement": "IC50", "setting": "A2780; read-out: pIC50 (converted)", "value": 24.5, "unit": "µM"}, {"measurement": "IC50", "setting": "[7]; read-out: IC50", "value": 8.78, "unit": "µM"}, {"measurement": "IC50", "setting": "[7]; read-out: pIC50 (converted)", "value": 8.91, "unit": "µM"}, {"measurement": "Activity", "setting": "MES-SA/Dx5 [8]", "value": "inactive"}, {"measurement": "inhibition", "setting": "MES-SA/Dx5 [9]", "value": "Active"}, {"measurement": "inhibition", "setting": "MES-SA/Dx5 [10]", "value": "Active"}, {"measurement": "Ratio IC50", "setting": "[11]", "value": 1.77}, {"measurement": "Ratio IC50", "setting": "[12]", "value": 3.55}, {"measurement": "Ratio IC50", "setting": "[13]", "value": 1.82}, {"measurement": "Ratio IC50", "setting": "[14]", "value": 2.98}, {"measurement": "Activity", "setting": "MES-SA/Dx5 [15]", "value": "inactive"}, {"measurement": "Activity", "setting": "KB-V1 [16]", "value": "inactive"}, {"measurement": "Activity", "setting": "A2780 ADR", "value": "inactive"}]}
{"smiles": "COc1ccc(NC(=S)NNC(=S)Nc2ccc(OC)cc2)cc1", "values": [{"measurement": "pIC50", "setting": "MES-SA [1]", "value": "inactive"}, {"measurement": "pIC50", "setting": "MES-SA/Dx5 [2]", "value": "inactive"}, {"measurement": "Activity", "setting": "MES-SA [17]", "value": "inactive"}, {"measurement": "Activity", "setting": "MES-SA/Dx5 [18]", "value": "inactive"}]}
{"smiles": "COc1ccc(NC(=S)NNc2nc3ccccc3s2)cc1", "values": [{"measurement": "pIC50", "setting": "MES-SA [1]", "value": "inactive"}, {"measurement": "pIC50", "setting": "MES-SA/Dx5 [2]", "value": "inactive"}, {"measurement": "pIC50", "setting": "KB 3-1 [5]", "value": "inactive"}, {"measurement": "pIC50", "setting": "KB-V1 [6]", "value": "inactive"}, {"measurement": "Activity", "setting": "MES-SA [19]", "value": "inactive"}, {"measurement": "Activity", "setting": "MES-SA/Dx5 [20]", "value": "inactive"}, {"measurement": "Activity", "setting": "KB 3-1 [21]", "value": "inactive"}, {"measurement": "Activity", "setting": "KB-V1 [22]", "value": "inactive"}]}
